From ChEMBL document CHEMBL1124188, “Soft drugs. 7. Soft beta-blockers for systemic and ophthalmic use” (J Med Chem, 1988)

Columns and labels:
[1] = species on record: Homo sapiens; test: In vitro hydrolytic rate constant determined in human blood; assay type: ADME
Procedure, shortened: (§1)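 Compounds were placed in human blood, and samples were withdrawn over time. Each sample was mixed at once with ice-cold acetonitrile and centrifuged. The supernatant was analysed by reverse-phase C18 HPLC with variable-wavelength UV detection. Disappearance was treated as pseudo-first-order. Values are the mean of at least four runs ± SE of the mean.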

[2] = (§2) Half life period determined in human blood; assay type: ADME, organism-based; procedure, shortened: as §1
[3] = species on record: Homo sapiens; test: as §2; assay type: ADME, organism-based; conditions: in vitro; procedure, shortened: as §1

Row | SMILES | K [1] [min⁻¹] | half-life ([2]; human blood) [min] | T1/2 [3] [min] | half-life [2] [min]
1 | CC(C)NCC(O)COc1ccc(CC(=O)OCC(=O)OC2CCCCC2)cc1 (centres undefined) | 0.154 | 4.5 | – | –
2 | CC(C)NCC(O)COc1ccc(CC(=O)OCC23CC4CC(CC(C4)C2)C3)cc1 (centres undefined) | 0.015 | 46.2 | – | –
3 | CC(C)NCC(O)COc1ccc(CC(=O)OCCC23CC4CC(CC(C4)C2)C3)cc1 (centres undefined) [ADAPROLOL] | 0.1 | – | – | 6.9

The next lines start with the values.

Row | K [1] [min⁻¹] | half-life ([2]; human blood) [min] | T1/2 [3] [min] | half-life [2] [min] | SMILES
4 | 0.0009 | 770 | – | – | CC(C)NCC(O)COc1ccc(CC(=O)OC2CC3CCC2(C)C3(C)C)cc1 (centres undefined)
5 | 35000 | – | 19.8 | – | CC(C)NCC(O)COc1ccc(CC(=O)OC2CC3CCC2C3)cc1 (stereo in doubt; 3e)
6 | 0.02 | 34.6 | – | – | CC(C)NCC(O)COc1ccc(CC(=O)OC2CC3CCC2C3)cc1 (stereo in doubt; 3f)
7 | 0.0033 | – | 210 | – | COC(=O)CCc1ccc(OCC(O)CNC(C)C)cc1 (centres undefined) [ESMOLOL]
